ChEMBL document CHEMBL3407457, “Microwave-assisted synthesis of certain pyrrolylpyridines, some derived ring systems and their evaluation as anticancer and antioxidant agents” (Eur J Med Chem, 2015)

What was measured:
[1] = Antioxidant activity assessed as DPPH radical scavenging activity at 10^-4 M incubated for 30 mins by spectrophotometry; type: physicochemical; settings: 0.5 h, 100 µM
Outline: (§1)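 Compound at 10^-3 or 10^-4 M mixed with methanolic DPPH (0.1 mL of 1 mM stock; 3 mL total volume), shaken, kept in the dark 30 min at room temperature. Absorbance read at 517 nm. Scavenging (%) = (A_control − A_sample)/A_control × 100, where the control is DPPH in methanol alone. BHT served as reference antioxidant. Triplicate, mean ± SD of three independent experiments.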

[2] = Antioxidant activity assessed as DPPH radical scavenging activity at 10^-3 M incubated for 30 mins by spectrophotometry; type: physicochemical; settings: 0.5 h, 1000 µM; outline: as §1
[3] = Growth inhibition of human EKVX cells at 10 uM after 48 hrs by sulforhodamine B assay; type: functional; settings: read-out: GI
Outline: (§2)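 NCI-60 primary screen: cells given a single 10 µM dose under 48 h continuous exposure. Growth/viability estimated by sulforhodamine B protein assay. Reported as percent growth of treated cells (mean graph), expressed as percent growth inhibition.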

[4] = Growth inhibition of human HOP92 cells at 10 uM after 48 hrs by sulforhodamine B assay; type: functional; settings: HOP-92, 48 h, read-out: GI; outline: as §2
NCI-H522 = assay: Growth inhibition of human NCI-H522 cells at 10 uM after 48 hrs by sulforhodamine B assay; type: functional; settings: NCI-H522, 48 h, read-out: GI; outline: as §2
[5] = Growth inhibition of human HCT116 cells at 10 uM after 48 hrs by sulforhodamine B assay; type: functional; settings: HCT-116, 48 h, read-out: GI; outline: as §2
[6] = Growth inhibition of human HCT15 cells at 10 uM after 48 hrs by sulforhodamine B assay; type: functional; settings: HCT-15, 48 h, read-out: GI; outline: as §2
[7] = Growth inhibition of human Hs 578T cells at 10 uM after 48 hrs by sulforhodamine B assay; type: functional; settings: read-out: GI; outline: as §2
MDA-MB-468 = assay: Growth inhibition of human MDA-MB-468 cells at 10 uM after 48 hrs by sulforhodamine B assay; type: functional; settings: MDA-MB-468, 48 h, read-out: GI; outline: as §2
T47D = assay: Growth inhibition of human T47D cells at 10 uM after 48 hrs by sulforhodamine B assay; type: functional; settings: read-out: GI; outline: as §2
IGROV-1 = assay: Growth inhibition of human IGROV1 cells at 10 uM after 48 hrs by sulforhodamine B assay; type: functional; settings: IGROV-1, 48 h, read-out: GI; outline: as §2
[8] = Growth inhibition of human OVCAR4 cells at 10 uM after 48 hrs by sulforhodamine B assay; type: functional; settings: OVCAR-4, 48 h, read-out: GI; outline: as §2
CCRF-CEM = assay: Growth inhibition of human CCRF-CEM cells at 10 uM after 48 hrs by sulforhodamine B assay; type: functional; settings: read-out: GI; outline: as §2
HL-60(TB) = assay: Growth inhibition of human HL-60(TB) cells at 10 uM after 48 hrs by sulforhodamine B assay; type: functional; settings: HL-60, 48 h, read-out: GI
Outline: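 NCI-60 one-dose primary screen, HL-60(TB) within the leukemia subpanel. Single 10 µM concentration, 48 h continuous exposure. Growth estimated by sulforhodamine B protein assay. Percent growth of treated cells expressed as percentage growth inhibition (GI%).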

K562 = assay: Growth inhibition of human K562 cells at 10 uM after 48 hrs by sulforhodamine B assay; type: functional; settings: K562, 48 h, read-out: GI; outline: as §2
[9] = Growth inhibition of human MOLT4 cells at 10 uM after 48 hrs by sulforhodamine B assay; type: functional; settings: MOLT-4, 48 h, read-out: GI; outline: as §2
[10] = Growth inhibition of human RPMI8226 cells at 10 uM after 48 hrs by sulforhodamine B assay; type: functional; settings: RPMI-8226, 48 h, read-out: GI; outline: as §2
A498 = assay: Growth inhibition of human A498 cells at 10 uM after 48 hrs by sulforhodamine B assay; type: functional; settings: A498, 48 h, read-out: GI; outline: as §2
ACHN = assay: Growth inhibition of human ACHN cells at 10 uM after 48 hrs by sulforhodamine B assay; type: functional; settings: read-out: GI; outline: as §2
CAKI-1 = assay: Growth inhibition of human CAKI-1 cells at 10 uM after 48 hrs by sulforhodamine B assay; type: functional; settings: CAKI-1, 48 h, read-out: GI; outline: as §2
[11] = Growth inhibition of human UO31 cells at 10 uM after 48 hrs by sulforhodamine B assay; type: functional; settings: UO-31, 48 h, read-out: GI; outline: as §2
[12] = Growth inhibition of human LOXIMVI cells at 10 uM after 48 hrs by sulforhodamine B assay; type: functional; settings: LOX IMVI, read-out: GI; outline: as §2
SK-MEL-5 = assay: Growth inhibition of human SK-MEL-5 cells at 10 uM after 48 hrs by sulforhodamine B assay; type: functional; settings: SK-MEL-5, 48 h, read-out: GI; outline: as §2
[13] = Growth inhibition of human UACC62 cells at 10 uM after 48 hrs by sulforhodamine B assay; type: functional; settings: UACC-62, 48 h, read-out: GI; outline: as §2
[14] = Growth inhibition of human PC3 cells at 10 uM after 48 hrs by sulforhodamine B assay; type: functional; settings: PC-3, 48 h, read-out: GI; outline: as §2
SNB-75 = assay: Growth inhibition of human SNB75 cells at 10 uM after 48 hrs by sulforhodamine B assay; type: functional; settings: SNB-75, 48 h, read-out: GI; outline: as §2
U-251 = assay: Growth inhibition of human U251 cells at 10 uM after 48 hrs by sulforhodamine B assay; type: functional; settings: U-251, 48 h, read-out: GI; outline: as §2

SMILES: CC1CCCc2c1nc(NC(=S)NC(=O)c1ccccc1)c(C#N)c2-c1cccn1C (configuration not stated)
- inhibition (INH) [1]: 11%
- inhibition (INH) [2]: 23%
- inhibition of growth at 10 µM [3]: 14.2%
- inhibition of growth at 10 µM [4]: 32%
- inhibition of growth at 10 µM (NCI-H522): 22.4%
- inhibition of growth at 10 µM [5]: 19.5%
- inhibition of growth at 10 µM [6]: 20.1%
- inhibition of growth at 10 µM [7]: 38.1%
- inhibition of growth at 10 µM (MDA-MB-468): 32.7%
- inhibition of growth at 10 µM (T47D): 40.6%
- inhibition of growth at 10 µM (IGROV-1): 38.8%
- inhibition of growth at 10 µM [8]: 27.6%
- inhibition of growth at 10 µM (CCRF-CEM): 27.5%
- inhibition of growth at 10 µM (HL-60(TB)): 35.9%
- inhibition of growth at 10 µM (K562): 33.5%
- inhibition of growth at 10 µM [9]: 31.4%
- inhibition of growth at 10 µM [10]: 36.7%
- inhibition of growth at 10 µM (A498): 22.6%
- inhibition of growth at 10 µM (ACHN): 31.4%
- inhibition of growth at 10 µM (CAKI-1): 31.9%
- inhibition of growth at 10 µM [11]: 51.4%
- inhibition of growth at 10 µM [12]: 29.6%
- inhibition of growth at 10 µM (SK-MEL-5): 12.8%
- inhibition of growth at 10 µM [13]: 24.7%
- inhibition of growth at 10 µM [14]: 28.4%
- inhibition of growth at 10 µM (SNB-75): 31.9%
- inhibition of growth at 10 µM (U-251): 15.8%
